Assay results reported in ChEMBL document CHEMBL1765017, “Homoisoflavonoids: natural scaffolds with potent and selective monoamine oxidase-B inhibition properties” (J Med Chem, 2011).

Legend:
[1] = biological target: T1, Amine oxidase [flavin-containing] B (Homo sapiens, UniProt P27338); assay: biochemical; type: cell-based, BTI-TN-5B1-4
T1 sequence (P27338 whole entry): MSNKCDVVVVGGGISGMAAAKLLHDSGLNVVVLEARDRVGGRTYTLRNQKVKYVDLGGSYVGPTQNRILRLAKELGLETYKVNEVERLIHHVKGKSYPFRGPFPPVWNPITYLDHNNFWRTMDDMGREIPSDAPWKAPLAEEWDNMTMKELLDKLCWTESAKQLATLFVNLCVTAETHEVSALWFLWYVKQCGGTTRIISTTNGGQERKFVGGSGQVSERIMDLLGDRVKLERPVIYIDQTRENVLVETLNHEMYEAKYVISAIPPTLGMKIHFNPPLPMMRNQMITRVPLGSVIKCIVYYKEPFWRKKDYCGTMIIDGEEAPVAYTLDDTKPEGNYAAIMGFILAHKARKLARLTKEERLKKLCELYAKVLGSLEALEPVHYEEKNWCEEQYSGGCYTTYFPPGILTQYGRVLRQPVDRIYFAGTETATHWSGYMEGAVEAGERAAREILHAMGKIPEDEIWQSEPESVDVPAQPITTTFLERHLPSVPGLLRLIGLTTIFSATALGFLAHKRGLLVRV

[2] = biological target: T2, Amine oxidase [flavin-containing] A (Homo sapiens, UniProt P21397); assay: Inhibition of human recombinant MAO-A expressed in baculovirus infected BTI-TN-5B1-4 insect sells assessed as hydrogen peroxide production at 100 uM by fluorimetric method; settings: for inhibition (INH): human, bti-tn-5b1-4, 100 µM; for inhibition at 100 µM: BTI-TN-5B1-4, human
T2 sequence (P21397 whole entry): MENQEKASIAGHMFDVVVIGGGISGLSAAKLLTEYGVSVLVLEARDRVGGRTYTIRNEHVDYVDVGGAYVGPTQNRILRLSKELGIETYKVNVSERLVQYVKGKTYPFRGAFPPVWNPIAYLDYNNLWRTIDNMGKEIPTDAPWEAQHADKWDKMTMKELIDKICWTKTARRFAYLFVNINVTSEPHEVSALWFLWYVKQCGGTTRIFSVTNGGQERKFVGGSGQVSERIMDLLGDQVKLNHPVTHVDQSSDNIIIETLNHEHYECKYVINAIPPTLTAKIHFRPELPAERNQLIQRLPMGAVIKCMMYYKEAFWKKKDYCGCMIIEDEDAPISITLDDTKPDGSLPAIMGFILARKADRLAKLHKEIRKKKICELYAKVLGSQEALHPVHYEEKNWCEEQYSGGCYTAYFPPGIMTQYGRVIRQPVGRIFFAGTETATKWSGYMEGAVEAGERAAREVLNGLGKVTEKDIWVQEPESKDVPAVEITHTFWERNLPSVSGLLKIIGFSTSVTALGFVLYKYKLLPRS
Summary of the method: (§1)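 Microsomal human MAO-A or MAO-B from BTI-TN-5B1-4 insect cells infected with recombinant baculovirus carrying the isoform cDNA. p-Tyramine was the substrate for both isoforms. H2O2 production was detected fluorimetrically with the Amplex Red reagent. Compounds were checked for direct reaction with Amplex Red. Highest concentrations tested were 100 μM, or 1 mM for some compounds.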

[3] = biological target: T1, Amine oxidase [flavin-containing] B; assay: Inhibition of human recombinant MAO-B expressed in baculovirus infected BTI-TN-5B1-4 insect sells assessed as hydrogen peroxide production at 100 uM by fluorimetric method; settings: for inhibition at 100 µM: BTI-TN-5B1-4, human; for inhibition (INH): human, bti-tn-5b1-4, 100 µM
Summary of the method: as §1

Homo sapiens = species on record: Homo sapiens; assay: Selectivity index, ratio of IC50 for human MAO-A to IC50 for human MAO-B
Summary of the method: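 SI = IC50(hMAO-A)/IC50(hMAO-B). IC50s come from the Amplex Red fluorimetric assay of H2O2 from p-tyramine using baculovirus-expressed human isoforms, mean ± SEM of five experiments.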

[4] = biological target: T2, Amine oxidase [flavin-containing] A; assay: Inhibition of human recombinant MAO-A expressed in baculovirus infected BTI-TN-5B1-4 insect sells assessed as hydrogen peroxide production by fluorimetric method
[5] = biological target: T2, Amine oxidase [flavin-containing] A; assay: Inhibition of human recombinant MAO-A expressed in baculovirus infected BTI-TN-5B1-4 insect sells assessed as hydrogen peroxide production at 500 uM by fluorimetric method; settings: BTI-TN-5B1-4, human
Summary of the method: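 Microsomal hMAO-A from insect cells (BTI-TN-5B1-4) infected with recombinant baculovirus carrying the hMAO-A cDNA. Fluorimetric Amplex Red assay measures H2O2 formed from p-tyramine, the substrate. Percent inhibition is expressed against control activity, given as pmol p-tyramine oxidised per min. Mean ± SEM of five experiments.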

[6] = biological target: T2, Amine oxidase [flavin-containing] A; assay: Inhibition of human recombinant MAO-A expressed in baculovirus infected BTI-TN-5B1-4 insect sells assessed as hydrogen peroxide production at 500 uM measured after repeated washing by fluorimetric method; settings: BTI-TN-5B1-4, human
Summary of the method: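 Microsomal hMAO-A from insect cells infected with recombinant baculovirus. After exposure to inhibitor, the enzyme was washed repeatedly by centrifugation-ultrafiltration. Remaining activity was then read by Amplex Red fluorescence as H2O2 formed from p-tyramine. Percent inhibition is compared with before washing by ANOVA/Dunnett's. Mean ± SEM, n = 5.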

[7] = biological target: T1, Amine oxidase [flavin-containing] B; assay: Inhibition of human recombinant MAO-B expressed in baculovirus infected BTI-TN-5B1-4 insect sells assessed as hydrogen peroxide production at 1 mM by fluorimetric method; settings: bti-tn-5b1-4, 1000 µM
Summary of the method: as §1

[8] = biological target: T1, Amine oxidase [flavin-containing] B; assay: Inhibition of human recombinant MAO-B expressed in baculovirus infected BTI-TN-5B1-4 insect sells assessed as hydrogen peroxide production at 10 nM measured after repeated washing by fluorimetric method; settings: BTI-TN-5B1-4, human
[9] = biological target: T2, Amine oxidase [flavin-containing] A; assay: Inhibition of human recombinant MAO-A expressed in baculovirus infected BTI-TN-5B1-4 insect sells assessed as hydrogen peroxide production at 50 uM measured after repeated washing by fluorimetric method; settings: BTI-TN-5B1-4, human
[10] = biological target: T1, Amine oxidase [flavin-containing] B; assay: Inhibition of human recombinant MAO-B expressed in baculovirus infected BTI-TN-5B1-4 insect sells assessed as hydrogen peroxide production at 10 nM by fluorimetric method; settings: BTI-TN-5B1-4, human
[11] = biological target: T2, Amine oxidase [flavin-containing] A; assay: Inhibition of human recombinant MAO-A expressed in baculovirus infected BTI-TN-5B1-4 insect sells assessed as hydrogen peroxide production at 50 uM by fluorimetric method; settings: BTI-TN-5B1-4, human

Row | IC50 [1] | inhibition (INH) [2] | Compound | further results
1 | 331 nM | Not Active | O=C1/C(=C/c2ccccc2)COc2ccc(Cl)cc21 | –
2 | – | Not Active | O=C1c2ccccc2OCC1Cc1ccc(O)cc1 (stereo unspecified) | inhibition at 100 µM [3]: 40%
3 | 8.51 nM | Not Active | CN(C)c1ccc(/C=C2\COc3ccccc3C2=O)cc1 | –
4 | – | Not Active | O=c1c(Cc2ccc(Cl)cc2)coc2ccc(Cl)cc12 | inhibition at 100 µM [3]: 40%
5 | 1060 nM | – | CC(=O)Nc1ccc(/C=C2\COc3ccccc3C2=O)cc1 | Ratio IC50 (Homo sapiens): 2; IC50 [4]: 2100 nM
6 | 58500 nM | Not Active | O=C1c2ccccc2OCC1Cc1ccccc1 (stereo unspecified) | –
7 | – | Not Active | O=c1c(Cc2ccccc2)coc2ccccc12 | inhibition (INH) [3]: Not Active
8 | 477 nM | Not Active | COc1ccc(/C=C2\COc3ccccc3C2=O)cc1O | –
9 | 154 nM | Not Active | O=C1/C(=C/c2ccc(Cl)cc2)COc2ccccc21 | –
10 | 1570 nM | Not Active | COc1ccc(/C=C2\COc3cc(OC)cc(OC)c3C2=O)cc1 | –
11 | 141 nM | – | O=C1/C(=C/c2ccc(O)c(O)c2)COc2ccccc21 | Ratio IC50 (Homo sapiens): 34; IC50 [4]: 4740 nM
12 | 104 nM | – | COc1cc(/C=C2\COc3ccccc3C2=O)ccc1O | inhibition at 100 µM [2]: 40%
13 | 248 nM | Not Active | COc1ccc(/C=C2\COc3ccccc3C2=O)c(OC)c1 | –
14 | 1330 nM | – | COc1ccc(/C=C2\COc3ccccc3C2=O)c(O)c1 | inhibition at 100 µM [2]: 40%
15 | 1920 nM | Not Active | COc1cccc(/C=C2\COc3ccccc3C2=O)c1OC | –
16 | – | Not Active | COc1ccc(Cc2coc3cc(OC)cc(OC)c3c2=O)cc1 | inhibition at 100 µM [3]: 40%

Row | IC50 [1] | inhibition (INH) [2] | Compound | further results
17 | 13 nM | Not Active | O=C1/C(=C/c2ccc(Cl)cc2)COc2cc(Cl)cc(Cl)c21 | –
18 | – | Not Active | O=c1c(Cc2ccc(O)cc2)coc2ccccc12 | inhibition at 100 µM [3]: 40%
19 | 4590 nM | Not Active | O=C1c2c(Cl)cc(Cl)cc2OCC1Cc1ccc(Cl)cc1 (stereo unspecified) | –
20 | – | Not Active | O=c1c(Cc2ccc(Cl)cc2)coc2ccccc12 | inhibition (INH) [3]: Not Active
21 | 491 nM | Not Active | O=C1/C(=C/c2ccc(O)c([N+](=O)[O-])c2)COc2ccccc21 | –
22 | – | Not Active | O=C(O)c1cc(/C=C2\COc3ccccc3C2=O)ccc1O | inhibition (INH) [3]: Not Active
23 | 484 nM | – | Nc1cc(/C=C2\COc3ccccc3C2=O)ccc1O | Ratio IC50 (Homo sapiens): 3; IC50 [4]: 1440 nM
24 | 480 nM | Not Active | O=C1/C(=C/c2ccccc2)COc2ccccc21 | –
25 | – | – | O=C(NCCN1CCOCC1)c1ccc(Cl)cc1 [MOCLOBEMIDE] | inhibition at 500 µM [5]: 86%; inhibition at 500 µM [6]: 11.4%; inhibition (INH) [7]: Not Active
26 | 20700 nM | Not Active | COc1cc(/C=C2\COc3ccccc3C2=O)cc(OC)c1OC | –
27 | 879 nM | Not Active | Nc1ccc(/C=C2\COc3ccccc3C2=O)cc1 | –
28 | 3070 nM | Not Active | O=C1c2cc(Cl)ccc2OCC1Cc1ccc(Cl)cc1 (stereo unspecified) | –
29 | 439 nM | – | O=c1c(Cc2ccc(Cl)cc2)coc2cc(Cl)cc(Cl)c12 | inhibition at 100 µM [2]: 40%
30 | 31.8 nM | Not Active | O=C1/C(=C/c2ccc(Cl)cc2)COc2ccc(Cl)cc21 | –
31 | 1310 nM | Not Active | COc1ccc(/C=C2\COc3ccccc3C2=O)c(OC)c1OC | –
32 | 7370 nM | Not Active | O=C1c2ccccc2OCC1Cc1ccc(Cl)cc1 (stereo unspecified) | –

Row | Compound | IC50 [1] | inhibition (INH) [2] | further results
33 | COc1ccc(/C=C2\COc3ccccc3C2=O)cc1 | 58.9 nM | Not Active | –
34 | COc1ccc(Cc2coc3ccccc3c2=O)cc1 | 21600 nM | Not Active | –
35 | O=C1/C(=C/c2ccc(O)cc2)COc2cc(O)cc(O)c21 | 8.61 nM | – | inhibition at 0.01 µM [8]: 36.2%; Ratio IC50 (Homo sapiens): 1330; inhibition at 50 µM [9]: 61.8%; inhibition at 0.01 µM [10]: 48.7%; inhibition at 50 µM [11]: 68.3%; IC50 [4]: 11500 nM
36 | O=C1/C(=C/c2ccc(O)cc2)COc2ccccc21 | 55.4 nM | Not Active | –
